Experimental data published in article PMC6391190 (Pharmacological research, 2019).
Values joined by “and” are separate entries in the source; they are usually repeats but may differ in a detail not shown here. Equal entries are not always repeated. “Also recorded” adds a separate entry of the source.

Tests used:
BCRP [1] = experiment: qPCR of BCRP mRNA in BeWo trophoblast cells; format: cell-based, human; conditions: for reversal of the effects of AEA on BCRP: SB366791 1 μM, GW6471 5 μM, GW9662 5 μM, PD98059; for inhibition of AEA-mediated down-regulation of BCRP mRNA: 0.1 μM, co-treatment with AEA 10 μM
human placental explants = experiment: Morphology of placental explants; format: cell-based; conditions: anandamide treatment; data not shown
BCRP [2] = experiment: Zearalenone transport with HPLC measurement in BeWo cells; format: cell-based, human; conditions: for percent efflux of zearalenone: BeWo
BCRP [3] = experiment: Western blot of BCRP protein in human term placental explants; format: cell-based; conditions: AEA 1 μM, 24 h, densitometry
BCRP promoter = experiment: ChIP of p-CREB binding to the BCRP promoter in BeWo cells; format: cell-based, human; conditions: 1 h
BeWo cells [4] = system: BeWo cells
BCRP [5] = experiment: Hoechst 33342 transport; format: cell-based, human
BeWo cells [6] = conditions: for effect alone on BeWo cell viability: AEA 10 μM or Ko143 1 μM alone, data not shown
BCRP [7] = experiment: qPCR of BCRP mRNA in human term placental explants; format: cell-based; conditions: AEA 1 μM, 24 h
How it was run: (§1)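 Term placental explants were cultured 24 h with AEA (1 μM, 0.05% ethanol final), replenished after 12 h. Explants were snap-frozen and homogenized in RNAzol (bead homogenizer, 4 min, 40 Hz). Reverse transcription used 1000 ng RNA with random primers and MultiScribe (25°C 10 min, 37°C 120 min, 85°C 5 min), then qPCR. Values are means of 3 placentas (3-6 samples each) ± SE.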

[8] = system: syncytialization-related genes (hCGα, syncytin-1, syncytin-2); experiment: qPCR of syncytialization-related genes in human term placental explants; format: cell-based
How it was run: as §1

CREB = experiment: Western blot of CREB phosphorylation in BeWo cells; format: cell-based, human; conditions: 1 h
[9] = cited from earlier work
BCRP [10] = experiment: BODIPY-glyburide Transwell transport across BeWo monolayers; format: cell-based, human; conditions: for reduction of transepithelial transport of BODIPY-glyburide: after 2 h
intracellular cAMP = experiment: Measurement of intracellular cAMP; format: cell-based, human; conditions: 1 h, BeWo
[11] = system: syncytialization markers (hCGβ, syncytin-2, syncytin-1, hCGα); experiment: qPCR of syncytialization markers in BeWo trophoblast cells; format: cell-based, human
How it was run: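 BeWo cells took AEA (ethanol vehicle) either at 10 μM over a time course (including 18, 24 and 48 h, with time-matched vehicle controls) or at 0.01-10 μM for 24 h. Cells were scraped into RNAzol and homogenized. Reverse transcription used 1000 ng RNA with random primers (25°C 10 min, 37°C 120 min, 85°C 5 min), followed by qPCR; mean ± SE, n = 4.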

BCRP [12] = experiment: Western blot of BCRP protein in BeWo cells; format: cell-based, human; conditions: AEA 10 μM, 24 h
How it was run: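 BeWo cells exposed 24 h to AEA (10 μM) or vehicle; AEA was dissolved in ethanol. Cells were lysed in 20 mM Tris-HCl, 150 mM NaCl, 5 mM EDTA, 1% Triton X-100 with protease inhibitor cocktail. Western blotting detected BCRP at 72 kDa, with β-actin (42 kDa) as the loading control. Densitometry was performed.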

[13] = AEA 1 μM, 24 h, human term placental explants
[14] = forskolin 50 μM, 24h, data not shown

## CCC(=O)NC[C@H](Cc1ccc(OCCc2nc(-c3ccccc3)oc2C)cc1)N/C(C)=C\C(=O)c1ccc(C(F)(F)F)cc1 [GW6471]
BCRP [1]; BeWo, data not shown
  reversal of the effects of AEA on BCRP: none of these chemicals reversed the effects of AEA

## CCCCC/C=C\C/C=C\C/C=C\C/C=C\CCCC(=O)NCCO [AEA, anandamide]
Human placental explants
  changes to the morphology of the explants: did not induce any visible changes
BCRP [2]; AEA 10 μM, 24 h
  percent efflux of zearalenone: 33%
BCRP [3]
  down-regulation of BCRP protein: 30%
BCRP promoter; AEA 10 μM
  decrease of p-CREB binding to the BCRP promoter: 68%
BeWo cells [4]; human, 30 min, 100 nM
  reduction in the intracellular concentration of AEA: 44%
BCRP [5]; AEA 10 μM present during uptake and efflux phase (untreated cells)
  effect on ability of BeWo cells to efflux Hoechst 33342: did not impact
BCRP [5]; AEA 10 μM, 24 h pre-treatment, BeWo
  BCRP efflux activity (percent efflux of Hoechst 33342): 15%
BeWo cells [6]
  effect alone on BeWo cell viability: Neither Ko143 nor AEA alone affected
BCRP [1]; AEA 10 μM, BeWo, return to control levels by 48 h
  time of maximal reduction of BCRP mRNA: 24 h
BCRP [1]; BeWo cells
  lowest concentration at which repression of BCRP was observed: 10 nM
BCRP [1]; all AEA concentrations between 0.01 μM and 10 μM, 24 h, BeWo
  decrease of BCRP mRNA expression: 30-50%
BCRP [7]
  reduction of BCRP mRNA expression: 46%
[8]; [13]
  reduction of hCGα mRNA expression: 48%
  reduction of syncytin-1 mRNA expression: 25%
[8]; AEA treatment of placental explants, data not shown
  syncytin-2 mRNA expression: unchanged
CREB; AEA 10 μM co-treated with forskolin 50 μM
  forskolin-induced phosphorylation of CREB: completely inhibited; also recorded: abolished
CREB; AEA 10 μM
  p-CREB relative to total CREB protein: no p-CREB was detected
[9]
  half-life in vivo: < 5 min
BCRP [10]; AEA 10 μM, 24 h
  reduction of transepithelial transport of BODIPY-glyburide: 20%
Intracellular cAMP; AEA 10 μM, control 34.8
  basal intracellular levels of cAMP: 12.4 pmol/mg protein
Intracellular cAMP; forskolin 50 μM + AEA 10 μM
  intracellular levels of cAMP: 8,250 pmol/mg protein
[11]; AEA 0.01 μM, 24 h, BeWo
  lowering of hCGβ mRNA expression: 71%
[11]; AEA 1 μM, 24 h, BeWo
  lowering of syncytin-2 mRNA expression: 40%
[11]; AEA 10 μM, 18 and 24 h, BeWo
  decrease of hCGβ mRNA expression: 40-50%
  decrease of syncytin-2 mRNA expression: 40-50%
[11]; BeWo cells, data not shown
  expression of syncytin-1 or hCGα mRNAs: did not alter
BCRP [12]
  BCRP protein expression: reduced protein expression

## COc1ccc2c3c([nH]c2c1)[C@H](CC(C)C)N1C(=O)[C@H](CCC(=O)OC(C)(C)C)NC(=O)[C@@H]1C3 [Ko143]
BCRP [2]; Ko143 1 μM
  percent efflux of zearalenone: 49%
BeWo cells [4]; Ko143 1 μM, 3H-AEA 100 nM, BeWo
  effect on AEA retention: had no impact
BCRP [5]; Ko143 1 μM present during assay, BeWo
  BCRP efflux activity (percent efflux of Hoechst 33342): 8%
BeWo cells [6]
  effect alone on BeWo cell viability: Neither Ko143 nor AEA alone affected
BCRP [10]; Ko143 1 μM, present during assay
  reduction of transepithelial transport of BODIPY-glyburide: 32%

## COc1cc(CNC(=O)CCCC/C=C/C(C)C)ccc1O [Capsaicin]
BCRP [1]; capsaicin 1 μM, 24 h, BeWo, data not shown
  effect on BCRP expression: no effect

## Cc1c(C(=O)NN2CCCCC2)nn(-c2ccc(Cl)cc2Cl)c1-c1ccc(Cl)cc1 [rimonabant]
BCRP [1]; 24 h, BeWo
  inhibition of AEA-mediated down-regulation of BCRP mRNA: only partially inhibited

## Nc1ncnc2c1nc(Br)n2[C@@H]1O[C@@H]2COP(=O)(O)O[C@H]2[C@H]1O [8-Br-cAMP]
BCRP [5]; 8-Br-cAMP 1 mM with AEA 10 μM, 24 h, BeWo
  prevention of AEA lowering of Hoechst 33342 efflux: completely prevented
BCRP [5]; 8-Br-cAMP 1 mM, 24 h, BeWo
  effect itself on Hoechst 33342 transport: no effect
BCRP [1]; 8-Br-cAMP 1 mM, 24 h with AEA 10 μM, 24 h, BeWo
  attenuation of AEA down-regulation of BCRP expression and efflux activity: abrogated; also recorded: completely attenuated

## COc1cccc(-c2cc(=O)c3ccccc3o2)c1N [PD98059]
BCRP [1]; BeWo, data not shown
  reversal of the effects of AEA on BCRP: none of these chemicals reversed the effects of AEA

## O=C(Nc1ccccc1)c1cc([N+](=O)[O-])ccc1Cl [GW9662]
BCRP [1]; BeWo, data not shown
  reversal of the effects of AEA on BCRP: none of these chemicals reversed the effects of AEA

## Lucifer yellow
BCRP [10]; Lucifer yellow 20 μM, BeWo monolayer integrity
  percent of Lucifer yellow rejection: 95.3 ± 3.7%

## COc1ccc(C(=O)c2c(C)n(CCN3CCOCC3)c3cc(I)ccc23)cc1 [AM630]
BCRP [1]; 24 h, BeWo
  inhibition of AEA-mediated down-regulation of BCRP mRNA: abrogated; also recorded: completely inhibited

## CCOc1ccc(-c2nc3ccc(-c4nc5ccc(N6CCN(C)CC6)cc5[nH]4)cc3[nH]2)cc1 [Hoechst 33342]
BCRP [5]; vehicle-treated/control BeWo cells, Hoechst 33342 5 μM
  percent efflux of Hoechst 33342 taken up: 35% and 33%

## C=C[C@@]1(C)CC(=O)[C@]2(O)[C@@]3(C)[C@@H](O)CCC(C)(C)[C@@H]3[C@H](O)[C@H](OC(C)=O)[C@@]2(C)O1 [forskolin]
BCRP promoter; co-treatment with AEA 10 μM and forskolin 50 μM
  reduction in p-CREB binding to the BCRP promoter: 12%
BCRP [5]; [14]
  effect on AEA-mediated reduction of Hoechst 33342 efflux: had no effect
BCRP [1]; [14]
  inhibition of AEA-mediated reduction of BCRP transcription: partially inhibited
CREB; forskolin 50 μM
  CREB phosphorylation: consistently increased
Intracellular cAMP; forskolin 50 μM
  intracellular levels of cAMP: 12,800 pmol/mg protein

## C[C@H]1CCCC(=O)CCC/C=C/c2cc(O)cc(O)c2C(=O)O1 [ZLN, zearalenone]
BCRP [2]; vehicle-treated BeWo cells, zearalenone 50 μM
  percent efflux of accumulated zearalenone: 71%

## COc1cccc(NC(=O)/C=C/c2ccc(Cl)cc2)c1 [SB366791]
BCRP [1]; BeWo, data not shown
  reversal of the effects of AEA on BCRP: none of these chemicals reversed the effects of AEA

## C[C@H]1CCC[C@H](O)CCCCCc2cc(O)cc(O)c2C(=O)O1 [α-ZRN, α-zearalanol]
BeWo cells [6]; human
  LC50 values, AEA: 27.4 ± 9.1 µM
  LC50 values, Ko143: 36.0 ± 10.1 µM
